Source: ChEMBL document CHEMBL1136803, “Azasterols as inhibitors of sterol 24-methyltransferase in Leishmania species and Trypanosoma cruzi” (J Med Chem, 2003)
“And” between values parts separate entries of the source, which are not always exact repeats. Equal values may be shown once.

Experiments:
[1] = In vitro inhibitory concentration against Trypanosoma cruzi epimastigotes; format: functional
Summary of the method: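 T. cruzi Y strain epimastigotes in liver infusion tryptose medium with 10% fetal bovine serum at 28 °C; exponential-phase parasites incubated with compound 96 h, counted by Neubauer hemocytometer. IC₅₀ from I = Imax·C/(IC₅₀+C), Imax 100%.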

[2] = tested on: Leishmania amazonensis; assay: In vitro inhibitory concentration against Leishmania amazonensis promastigotes; format: functional, organism-based
Summary of the method: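 L. amazonensis MHOM/BR/75/Josefa promastigotes (mouse-passaged) in Warren's medium with 10% fetal bovine serum at 25 °C; exponential-phase cells incubated with compound 96 h, counted by Neubauer hemocytometer. IC₅₀ from I = Imax·C/(IC₅₀+C), Imax 100%.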

[3] = Evaluated for its toxicity against KB cells; format: cell-based; details: Homo sapiens
Summary of the method: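 KB cells seeded at 4 × 10⁴/mL in RPMI 1640 + 10% HIFCS, 24 h at 37 °C, 5% CO₂, then exposed to 300, 30, 3 and 0.3 μg/mL in triplicate for 72 h; podophyllotoxin positive control. AlamarBlue added for 2–4 h, fluorescence at EX/EM 530/585 nm; ED₅₀ relative to blanks and untreated controls.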

[4] = tested on: Leishmania amazonensis; assay: (§1) Effect of compound on free sterol compositions of leishmania mexicana amazonensis promastigotes at a concentration of 0.1 uM; format: functional
Summary of the method: (§2)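 L. mexicana amazonensis promastigotes grown in LIT medium with lactalbumin and 10% fetal calf serum at 26 °C without agitation; cultures started at 2 × 10⁶ cells/mL, drug added at 0.5–1 × 10⁷ cells/mL. Total lipids extracted, split into neutral and polar fractions by silicic acid chromatography, sterols analysed by gas-liquid chromatography; read-out is % 24-alkylated vs 24-nonalkylated sterols.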

[5] = tested on: Leishmania amazonensis; assay: In vitro inhibitory concentration against Leishmania amazonensis intracellular amastigotes; format: functional, organism-based
Summary of the method: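 Swiss mouse peritoneal macrophages adhered 24 h at 37 °C, 5% CO₂, infected with stationary-phase L. amazonensis promastigotes (1:10) at 35 °C for 2 h, washed, held 24 h drug-free, then exposed to compound for 96 h. Bouin-fixed, Giemsa-stained; percentage of infected cells scored, IC₅₀ from hyperbolic inhibition function I = Imax·C/(IC₅₀+C).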

[6] = tested on: Leishmania donovani; assay: In vitro inhibitory concentration against Leishmania donovani intracellular amastigotes; format: functional, organism-based
Summary of the method: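 CD1 mouse starch-induced peritoneal macrophages in RPMI1640 + 10% HIFCS, 37 °C, 5% CO₂, infected with hamster-spleen L. donovani MHOM/ET/67/L82 amastigotes (5:1); after 24 h drug exposure for 5 days, overlay replaced day 3, top concentration 30 μg/mL, quadruplicates. Methanol-fixed, Giemsa-stained, scored microscopically; ED₅₀ by curve fitting; Pentostam positive control.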

[7] = In vitro inhibitory concentration against Trypanosoma cruzi intracellular amastigotes; format: functional, cell-based
[8] = tested on: Leishmania amazonensis; assay: as §1; format: functional; summary of the method: as §2; remark: listed apart in the source
[9] = tested on: Leishmania amazonensis; assay: Effect of compound on free sterol composition of leishmania mexicana amazonensis promastigotes at a concentration of 0 uM,; format: functional; summary of the method: as §2
[10] = tested on: Leishmania amazonensis; assay: Effect of compound on free sterol compositions of leishmania mexicana amazonensis promastigotes at a concentration of 1.0 uM; format: functional; summary of the method: as §2
[11] = tested on: Leishmania amazonensis; assay: Effect on free sterol compositions of leishmania mexicana amazonensis promastigotes at a concentration of 0.1 uM; format: functional; summary of the method: as §2
[12] = tested on: Leishmania amazonensis; assay: Effect of compound on free sterol compositions of leishmania mexicana amazonensis promastigotes at a concentration of 0.01 uM; format: functional; summary of the method: as §2

Question: What does the source list for `CC(O)(C1CCCCN1)[C@H]1CC[C@H]2[C@@H]3CCC4C[C@@H](O[Si](C)(C)C(C)(C)C)CC[C@]4(C)[C@H]3CC[C@]12C` (some centres undefined)?
Answer: IC50 [1]: 0.6 µM; IC50 [2]: 1.09 µM; IC50 [3]: > 579 µM; Effect [4]: 8.5%; IC50 [5]: 0.02 µM; IC50 [6]: > 58 µM; IC50 [7]: 50 µM; Effect [8]: <1%

Question: Which IC50 [1] does the source give for `CC(O)(C1CCCCN1)[C@H]1CC[C@H]2[C@@H]3CCC4C[C@@H](O)CC[C@]4(C)[C@H]3CC[C@]12C` (some centres undefined) here?
Answer: 0.94 µM

Question: What about the IC50 [2] of the same compound?
Answer: 0.1 µM

Question: What about the IC50 [3] of the same compound?
Answer: 11.9 µM

Question: What about the Effect [9] of the same compound?
Answer: 9.8%

Question: And the Effect [4]?
Answer: 11.1%

Question: And the IC50 [5]?
Answer: 0.01 µM

Question: And the IC50 [6]?
Answer: 8.9 µM

Question: And the IC50 [7]?
Answer: 7.4 µM

Question: And the Effect [8]?
Answer: 64.2%

Question: Which results are given for `CC(O)(c1ccccn1)[C@H]1CC[C@H]2[C@@H]3CCC4C[C@@H](O[Si](C)(C)C(C)(C)C)CC[C@]4(C)[C@H]3CC[C@]12C` (some centres undefined)?
Answer: IC50 [1]: 0.68 µM; IC50 [2]: 1.88 µM; IC50 [3]: > 586 µM; IC50 [5]: 1 µM; IC50 [6]: > 59 µM; IC50 [7]: > 59 µM

Question: With `CCC(=O)N1CCCC(C(C)(O)[C@H]2CC[C@H]3[C@@H]4CCC5C[C@@H](O)CC[C@]5(C)[C@H]4CC[C@]23C)C1` (some centres undefined) as the compound, how does the IC50 [3] read?
Answer: 336 µM

Question: What about the Effect [4] of the same compound?
Answer: 11.7%

Question: What about the IC50 [6] of the same compound?
Answer: 37.9 µM

Question: What about the Effect [10] of the same compound?
Answer: 49.7%

Question: What about the IC50 [7] of the same compound?
Answer: 64.6 µM

Question: Which IC50 [3] does the source give for `CCC(=O)N1CCCCC1C(C)(O)[C@H]1CC[C@H]2[C@@H]3CCC4C[C@@H](O)CC[C@]4(C)[C@H]3CC[C@]12C` (some centres undefined) here?
Answer: 11.1 µM

Question: And the Effect [4]?
Answer: 17.7%

Question: What about the IC50 [6] of the same compound?
Answer: 23.1 µM

Question: And the IC50 [7]?
Answer: 22.8 µM

Question: And the Effect [8]?
Answer: 4.4%

Question: For `CC(O)(c1cccnc1)[C@H]1CC[C@H]2[C@@H]3CCC4C[C@@H](O)CC[C@]4(C)[C@H]3CC[C@]12C` (some centres undefined), which IC50 [1] is on record?
Answer: 0.62 µM

Question: What about the Effect [11] of the same compound?
Answer: 3.1% and 4.1% and 11.1%

Question: And the IC50 [2]?
Answer: 4.24 µM

Question: And the IC50 [3]?
Answer: > 755 µM

Question: What about the Effect [4] of the same compound?
Answer: 12.4%

Question: And the IC50 [5]?
Answer: 3 µM

Question: And the IC50 [6]?
Answer: 23.4 µM

Question: And the Effect [12]?
Answer: 4.7%

Question: And the IC50 [7]?
Answer: 13.3 µM

Question: What about the Effect [8] of the same compound?
Answer: 41.9%

Question: For `CC(O)(c1ccncc1Cl)[C@H]1CC[C@H]2[C@@H]3CCC4C[C@@H](O[Si](C)(C)C(C)(C)C)CC[C@]4(C)[C@H]3CCC12C` (some centres undefined), which IC50 [3] is on record?
Answer: 234 µM

Question: What about the IC50 [6] of the same compound?
Answer: > 55 µM

Question: And the IC50 [7]?
Answer: > 55 µM

Question: What does the source list for `CC(O)(c1ccncc1)[C@H]1CC[C@H]2[C@@H]3CCC4C[C@@H](O[Si](C)(C)C(C)(C)C)CC[C@]4(C)[C@H]3CC[C@]12C` (some centres undefined)?
Answer: IC50 [1]: 0.67 µM; IC50 [2]: 3.21 µM; IC50 [3]: 574 µM; IC50 [5]: 2 µM; IC50 [6]: 15 µM; IC50 [7]: 6.1 µM

Question: Which IC50 [1] does the source give for `CCC(=O)N1CCCCC1C(C)(O)[C@H]1CC[C@H]2[C@@H]3CCC4C[C@@H](O[Si](C)(C)C(C)(C)C)CC[C@]4(C)[C@H]3CC[C@]12C` (some centres undefined) here?
Answer: 1 µM

Question: And the IC50 [2]?
Answer: 10.3 µM

Question: And the IC50 [3]?
Answer: > 520 µM

Question: And the IC50 [5]?
Answer: 8 µM

Question: And the IC50 [6]?
Answer: > 52 µM

Question: And the IC50 [7]?
Answer: > 52 µM

Question: What does the source list for `CC(O)(C1CCCNC1)[C@H]1CC[C@H]2[C@@H]3CCC4C[C@@H](O)CC[C@]4(C)[C@H]3CC[C@]12C` (some centres undefined)?
Answer: IC50 [3]: 29.2 µM; Effect [4]: 13.1%; IC50 [6]: 4.8 µM; IC50 [7]: 18 µM; Effect [8]: 63.7%

Question: Which IC50 [3] does the source give for `CC(O)(c1ccncc1Cl)[C@H]1CC[C@H]2[C@@H]3CCC4C[C@@H](O)CC[C@]4(C)[C@H]3CC[C@]12C` (some centres undefined) here?
Answer: < 0.7 µM

Question: And the IC50 [6]?
Answer: > 69 µM

Question: And the IC50 [7]?
Answer: 50 µM

Question: With `CC(O)(c1ccccn1)[C@H]1CC[C@H]2[C@@H]3CCC4C[C@@H](O)CC[C@]4(C)[C@H]3CC[C@]12C` (some centres undefined) as the compound, how does the IC50 [1] read?
Answer: 1.03 µM

Question: What about the IC50 [2] of the same compound?
Answer: 1.14 µM

Question: What about the IC50 [3] of the same compound?
Answer: 11.3 µM

Question: What about the Effect [4] of the same compound?
Answer: 15.5%

Question: And the IC50 [5]?
Answer: 1 µM

Question: What about the IC50 [6] of the same compound?
Answer: 14.6 µM

Question: What about the IC50 [7] of the same compound?
Answer: 32.9 µM

Question: And the Effect [8]?
Answer: 1.6%

Question: What does the source list for `CC(O)(c1cccnc1)[C@H]1CC[C@H]2[C@@H]3CCC4C[C@@H](O[Si](C)(C)C(C)(C)C)CC[C@]4(C)[C@H]3CC[C@]12C` (some centres undefined)?
Answer: IC50 [1]: 1.2 µM; Effect [11]: 6.6%; IC50 [2]: 1.75 µM; IC50 [3]: > 586 µM; IC50 [5]: 1.5 µM; IC50 [6]: 13.9 µM; IC50 [7]: 51.2 µM

Question: Which results are given for `CCC(=O)N1CCCC(C(C)(O)[C@H]2CC[C@H]3[C@@H]4CCC5C[C@@H](O[Si](C)(C)C(C)(C)C)CC[C@]5(C)[C@H]4CC[C@]23C)C1` (some centres undefined)?
Answer: IC50 [1]: 0.6 µM; IC50 [2]: 1.21 µM; IC50 [3]: > 520 µM; IC50 [5]: 1 µM; IC50 [6]: > 52 µM; IC50 [7]: > 52 µM

Question: For `CC(O)(c1ccncc1)[C@H]1CC[C@H]2[C@@H]3CCC4C[C@@H](O)CC[C@]4(C)[C@H]3CC[C@]12C` (some centres undefined), which IC50 [1] is on record?
Answer: 0.68 µM

Question: And the IC50 [2]?
Answer: 3.41 µM

Question: And the IC50 [3]?
Answer: 30.7 µM

Question: What about the IC50 [5] of the same compound?
Answer: 3 µM

Question: And the IC50 [6]?
Answer: 11.3 µM

Question: And the IC50 [7]?
Answer: 35 µM

Question: Which IC50 [1] does the source give for `CC(O)(C1CCCNC1)[C@H]1CC[C@H]2[C@@H]3CCC4C[C@@H](O[Si](C)(C)C(C)(C)C)CC[C@]4(C)[C@H]3CC[C@]12C` (some centres undefined) here?
Answer: 1.01 µM

Question: And the IC50 [2]?
Answer: 1.4 µM

Question: What about the IC50 [3] of the same compound?
Answer: 2.5 µM

Question: And the IC50 [5]?
Answer: 1 µM

Question: What about the IC50 [6] of the same compound?
Answer: 6.4 µM

Question: What about the IC50 [7] of the same compound?
Answer: 42.1 µM
